According to ChEMBL document CHEMBL2157986, “The multiobjective based design, synthesis and evaluation of the arylsulfonamide/amide derivatives of aryloxyethyl- and arylthioethyl- piperidines and pyrrolidines as a novel class of potent 5-HT₇ receptor antagonists” (Eur J Med Chem, 2012):

Tests used:
[1] = biological target: 5-hydroxytryptamine receptor 7 (Homo sapiens, UniProt P34969); experiment: Displacement of [3H]-5-CT from human 5-HT7b receptor expressed in HEK293 cells after 1 hr; assay type: cell-based
Chain of 5-hydroxytryptamine receptor 7 (P34969 whole entry): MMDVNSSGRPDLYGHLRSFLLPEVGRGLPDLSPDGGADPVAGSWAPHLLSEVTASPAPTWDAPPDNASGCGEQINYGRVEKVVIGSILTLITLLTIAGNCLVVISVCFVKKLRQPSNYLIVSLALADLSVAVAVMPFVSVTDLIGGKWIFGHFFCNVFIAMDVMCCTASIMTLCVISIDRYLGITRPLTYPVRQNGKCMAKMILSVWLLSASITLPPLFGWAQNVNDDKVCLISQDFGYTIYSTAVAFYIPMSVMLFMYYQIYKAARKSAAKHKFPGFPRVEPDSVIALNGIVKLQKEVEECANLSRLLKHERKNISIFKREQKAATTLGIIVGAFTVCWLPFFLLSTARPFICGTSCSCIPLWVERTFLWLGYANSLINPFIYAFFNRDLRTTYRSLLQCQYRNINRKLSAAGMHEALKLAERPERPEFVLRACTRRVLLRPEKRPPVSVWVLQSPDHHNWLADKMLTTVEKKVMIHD

Homo sapiens = organism: Homo sapiens; experiment: Selectivity ratio of Ki for human 5-HT1A receptor to Ki for human 5-HT7b receptor
[2] = biological target: 5-hydroxytryptamine receptor 6 (Homo sapiens, UniProt P50406); experiment: Displacement of [3H]-LSD from human 5-HT6 receptor expressed in HEK293 cells after 1 hr; assay type: cell-based
Chain of 5-hydroxytryptamine receptor 6 (P50406 whole entry): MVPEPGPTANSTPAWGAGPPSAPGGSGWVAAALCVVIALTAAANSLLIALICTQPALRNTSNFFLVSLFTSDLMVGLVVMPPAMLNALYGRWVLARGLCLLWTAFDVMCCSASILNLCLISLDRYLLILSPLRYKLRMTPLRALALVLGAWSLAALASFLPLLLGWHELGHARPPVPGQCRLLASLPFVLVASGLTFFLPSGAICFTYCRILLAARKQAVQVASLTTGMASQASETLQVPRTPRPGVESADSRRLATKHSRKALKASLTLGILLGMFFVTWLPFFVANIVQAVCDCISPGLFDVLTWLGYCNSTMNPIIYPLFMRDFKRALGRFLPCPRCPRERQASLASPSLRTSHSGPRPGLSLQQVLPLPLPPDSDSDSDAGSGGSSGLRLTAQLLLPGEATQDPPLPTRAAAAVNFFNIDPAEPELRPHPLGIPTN

[3] = biological target: T1, 5-hydroxytryptamine receptor 1A (Homo sapiens, UniProt P08908); experiment: Displacement of [3H]-8-OH-DPAT from human 5-HT1A receptor expressed in HEK293 cells after 1 hr; assay type: cell-based
T1 sequence (P08908 whole entry): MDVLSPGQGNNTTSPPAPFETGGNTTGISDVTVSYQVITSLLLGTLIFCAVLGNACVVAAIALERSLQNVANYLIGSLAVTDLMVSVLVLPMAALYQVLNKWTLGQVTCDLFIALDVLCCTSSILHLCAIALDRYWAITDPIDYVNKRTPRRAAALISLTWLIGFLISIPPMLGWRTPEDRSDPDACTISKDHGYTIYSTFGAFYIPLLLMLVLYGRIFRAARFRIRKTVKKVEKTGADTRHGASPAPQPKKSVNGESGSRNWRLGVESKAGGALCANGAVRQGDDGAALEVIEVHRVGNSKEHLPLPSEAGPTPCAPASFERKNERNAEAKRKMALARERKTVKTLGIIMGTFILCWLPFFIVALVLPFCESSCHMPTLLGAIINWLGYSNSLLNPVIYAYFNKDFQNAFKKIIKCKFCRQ
In short: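 Membranes from stably transfected HEK293 cells (human 5-HT1A), homogenized in 50 mM Tris–HCl, 0.1 mM EDTA, 4 mM MgCl2, 10 µM pargyline, 0.1% ascorbate; incubated 1 h at room temperature, then rapid filtration and radioactivity counting. Nonspecific binding with 10 µM 5-HT.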

D(2) dopamine receptor = D(2) dopamine receptor (Homo sapiens, UniProt P14416); experiment: Binding affinity to human dopamine D2L receptor expressed in HEK293 cells after 1 hr; assay type: cell-based
Chain of D(2) dopamine receptor (P14416 whole entry): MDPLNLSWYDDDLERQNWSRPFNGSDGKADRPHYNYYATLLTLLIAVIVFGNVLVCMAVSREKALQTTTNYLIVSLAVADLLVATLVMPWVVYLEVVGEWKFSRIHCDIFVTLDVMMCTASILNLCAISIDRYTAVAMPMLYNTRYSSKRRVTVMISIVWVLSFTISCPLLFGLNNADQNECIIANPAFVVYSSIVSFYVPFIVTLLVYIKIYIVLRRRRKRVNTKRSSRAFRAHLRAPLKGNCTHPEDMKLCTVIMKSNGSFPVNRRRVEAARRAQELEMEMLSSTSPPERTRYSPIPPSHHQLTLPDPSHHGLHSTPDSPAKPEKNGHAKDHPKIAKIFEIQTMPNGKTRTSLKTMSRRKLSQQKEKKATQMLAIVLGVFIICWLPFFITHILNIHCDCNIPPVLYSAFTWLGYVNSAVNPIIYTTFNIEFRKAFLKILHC

`O=S(=O)(NCC1CCN(CCOc2ccccc2-c2ccccc2)CC1)c1ccc(F)cc1` showed a Ki [1] of 13 nM, a Ratio Ki (Homo sapiens) of 22 and a Ki [2] of 315 nM. For the same compound, the Ki [3] was 290 nM and the Ki (D(2) dopamine receptor) was 46 nM.
For `O=C(NC1CCN(CCOc2ccccc2-c2ccccc2)C1)c1ccc2ccccc2n1` (stereo not given), the Ki [1] was 41 nM, the Ratio Ki (Homo sapiens) was 1 and the Ki [2] was 1340 nM. For the same compound, the Ki [3] was 45 nM and the Ki (D(2) dopamine receptor) was 24 nM.
With `O=C(NC1CCN(CCOc2ccccc2-c2ccccc2)C1)c1cccc(F)c1F` (stereo not given) the Ki [1] was 21 nM, the Ratio Ki (Homo sapiens) was 2 and the Ki [2] was 1800 nM. The Ki [3] was 48 nM and the Ki (D(2) dopamine receptor) was 15 nM.
In the case of `CC(C)c1ccccc1OCCN1CCC(NC(=O)c2ccc3ccccc3n2)C1` (stereo not given), the Ki [1] is reported as 178 nM, the Ratio Ki (Homo sapiens) is reported as < 1 and the Ki [2] is reported as 1760 nM. For the same compound, the Ki [3] was 30 nM and the Ki (D(2) dopamine receptor) was 79 nM.
For `O=S(=O)(N[C@@H]1CCN(CCOc2ccccc2-c2ccccc2)C1)c1ccc(F)cc1`, the Ki [1] was 2 nM, the Ratio Ki (Homo sapiens) was 11 and the Ki [2] was 102 nM. For the same compound, the Ki [3] was 22 nM and the Ki (D(2) dopamine receptor) was 16 nM.
`O=S(=O)(N[C@H]1CCN(CCOc2ccccc2-c2ccccc2)C1)c1ccc(F)cc1` gave a Ki [1] of 10 nM, a Ratio Ki (Homo sapiens) of 3 and a Ki [2] of 271 nM. The Ki [3] was 32 nM and the Ki (D(2) dopamine receptor) was 10 nM.
With `O=S(=O)(NCC1CCN(CCOc2ccccc2-c2ccccc2)CC1)c1ccc(Cl)s1` the Ki [1] was 20 nM, the Ratio Ki (Homo sapiens) was 5 and the Ki [2] was 410 nM. It also gave a Ki [3] of 101 nM and a Ki (D(2) dopamine receptor) of 32 nM.
`O=S(=O)(NC1CCN(CCOc2ccccc2)CC1)c1cccs1` gave a Ki [1] of 155 nM, a Ratio Ki (Homo sapiens) of 2 and a Ki [2] of 862 nM. The Ki [3] was 237 nM and the Ki (D(2) dopamine receptor) was 84 nM.
`CCOc1ccccc1C(=O)NC1CCN(CCOc2cccc(F)c2)CC1` was tested, and the Ki [1] was 2380 nM, the Ratio Ki (Homo sapiens) was < 1 and the Ki [2] was 3780 nM. For the same compound, the Ki [3] was 456 nM and the Ki (D(2) dopamine receptor) was 76 nM.
`O=S(=O)(NC1CCN(CCOc2ccccc2)C1)c1ccc(F)cc1` (stereo not given) showed a Ki [1] of 9 nM, a Ratio Ki (Homo sapiens) of 1 and a Ki [2] of 248 nM. It also gave a Ki [3] of 9 nM and a Ki (D(2) dopamine receptor) of 11 nM.
For `O=S(=O)(NCC1CCN(CCOc2cccc(F)c2)CC1)c1ccc(F)cc1`, the Ki [1] was 1360 nM, the Ratio Ki (Homo sapiens) was < 1 and the Ki [2] was 2120 nM. The Ki [3] was 903 nM and the Ki (D(2) dopamine receptor) was 839 nM.
`O=S(=O)(NCC1CCN(CCOc2cccc(F)c2)CC1)c1cccs1` was tested, and the Ki [1] was 2220 nM, the Ratio Ki (Homo sapiens) was < 1 and the Ki [2] was 2760 nM. It also gave a Ki [3] of 841 nM and a Ki (D(2) dopamine receptor) of 1060 nM.
In the case of `CC(C)c1ccccc1OCCN1CCC(NS(=O)(=O)c2cccs2)C1` (stereo not given), the Ki [1] is reported as 29 nM, the Ratio Ki (Homo sapiens) is reported as < 1 and the Ki [2] is reported as 258 nM. It also gave a Ki [3] of 21 nM and a Ki (D(2) dopamine receptor) of 16 nM.
For `CC(C)c1ccccc1OCCN1CCC(NS(=O)(=O)c2cccc3cccnc23)C1` (stereo not given), the Ki [1] was 10 nM, the Ratio Ki (Homo sapiens) was 2 and the Ki [2] was 504 nM. It also gave a Ki [3] of 23 nM and a Ki (D(2) dopamine receptor) of 10 nM.
